ChEMBL document CHEMBL2177103, “Discovery of diverse human dihydroorotate dehydrogenase inhibitors as immunosuppressive agents by structure-based virtual screening” (J Med Chem, 2012)
pIC50: −log10 of the molar value.

Columns and labels:
[1] = molecular target: T1, Dihydroorotate dehydrogenase (Plasmodium falciparum, UniProt Q54A96); experiment: Inhibition of Plasmodium falciparum DHODH expressed in Escherichia coli BL21 (DE3) using L-dihydroorotate as substrate after 10 mins by DCIP dye reduction assay
T1 sequence (Q54A96 whole entry): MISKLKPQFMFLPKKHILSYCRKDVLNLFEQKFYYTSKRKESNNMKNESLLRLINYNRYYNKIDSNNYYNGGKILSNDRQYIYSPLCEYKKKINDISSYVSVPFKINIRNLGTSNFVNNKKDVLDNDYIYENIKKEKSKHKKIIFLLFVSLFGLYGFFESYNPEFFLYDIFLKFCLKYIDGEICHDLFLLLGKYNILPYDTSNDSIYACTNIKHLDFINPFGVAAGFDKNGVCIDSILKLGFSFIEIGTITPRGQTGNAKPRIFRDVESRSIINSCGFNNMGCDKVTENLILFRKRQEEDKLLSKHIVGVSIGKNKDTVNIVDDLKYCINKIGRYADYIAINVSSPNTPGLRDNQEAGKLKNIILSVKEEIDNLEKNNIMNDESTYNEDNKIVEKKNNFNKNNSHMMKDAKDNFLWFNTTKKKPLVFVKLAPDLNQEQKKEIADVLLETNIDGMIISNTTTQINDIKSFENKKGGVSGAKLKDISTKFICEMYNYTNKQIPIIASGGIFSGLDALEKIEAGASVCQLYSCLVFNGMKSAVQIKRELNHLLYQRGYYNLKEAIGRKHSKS
In short: (§1)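 DCIP reduction read as absorbance decrease at 600 nm over 5 min. Enzyme preincubated 10 min with compound (DMSO stock diluted in assay buffer); reaction started with dihydroorotate, 500 μM final.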

[2] = molecular target: Dihydroorotate dehydrogenase (quinone), mitochondrial (Homo sapiens, UniProt Q02127); experiment: Inhibition of human DHODH expressed in Escherichia coli BL21(DE3) using L-dihydroorotate as substrate after 10 mins by DCIP dye reduction assay
Chain of Dihydroorotate dehydrogenase (quinone), mitochondrial (Q02127 whole entry): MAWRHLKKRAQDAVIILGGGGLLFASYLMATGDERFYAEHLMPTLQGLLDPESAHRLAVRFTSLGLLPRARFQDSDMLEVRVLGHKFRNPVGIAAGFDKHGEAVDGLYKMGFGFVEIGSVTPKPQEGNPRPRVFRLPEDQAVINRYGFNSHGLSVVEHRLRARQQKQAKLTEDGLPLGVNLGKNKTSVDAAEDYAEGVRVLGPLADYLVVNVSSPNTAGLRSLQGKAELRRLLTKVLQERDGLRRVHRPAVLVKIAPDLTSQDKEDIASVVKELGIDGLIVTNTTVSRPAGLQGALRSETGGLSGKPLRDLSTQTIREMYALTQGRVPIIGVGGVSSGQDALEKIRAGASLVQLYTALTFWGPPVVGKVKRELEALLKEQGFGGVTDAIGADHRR

[3] = molecular target: T2, Dihydroorotate dehydrogenase (Plasmodium falciparum) (UniProt Q54A96); experiment: Inhibition of Plasmodium falciparum DHODH expressed in Escherichia coli BL21 (DE3) using L-dihydroorotate as substrate at 10 uM after 10 mins by DCIP dye reduction assay; in short: as §1
T2 sequence (whole entry): T1 sequence (Q54A96 whole entry)

[4] = test system: Jurkat; experiment: Cytotoxicity against human Jurkat cells after 4 days by MTT assay; format: cell-based; conditions: 96 h
[5] = test system: Jurkat; experiment: Selectivity ratio of IC50 for human Jurkat cells to IC50 for ICR mouse B cells
[6] = test system: T-cell; experiment: Selectivity ratio of IC50 for mouse T cells to IC50 for ICR mouse B cells; format: functional
[7] = Immunosuppressive activity in mouse T cells assessed as inhibition of two way mixed lymphocyte reaction after 4 days by MTT assay; format: functional, cell-based; conditions: T-cell, 96 h
[8] = Immunosuppressive activity in ICR mouse B cells assessed as inhibition of LPS-stimulated cell proliferation after 72 hrs by MTT assay; format: functional, cell-based

pIC50 [1]	pIC50 [2]	inhibition [3]	SMILES	pIC50 [4]	Ratio IC50 [5]	Ratio IC50 [6]	pIC50 [7]	pIC50 [8]
5.02	4.91		O=c1cc(-c2ccc(O)c(O)c2)oc2ccccc12					
	4.79	< 20%	Cc1ccccc1C(=O)Nc1cc(Cl)c(O)c(Cl)c1					
			C/C=C/C[C@@H](C)[C@@H](O)[C@H]1C(=O)N[C@@H](CC)C(=O)N(C)CC(=O)N(C)[C@@H](CC(C)C)C(=O)N[C@@H](C(C)C)C(=O)N(C)[C@@H](CC(C)C)C(=O)N[C@@H](C)C(=O)N[C@H](C)C(=O)N(C)[C@@H](CC(C)C)C(=O)N(C)[C@@H](CC(C)C)C(=O)N(C)[C@@H](C(C)C)C(=O)N1C [CYCLOSPORINE]	< 5.00				
	5.22	< 20%	O=C(/C=C/c1ccc(O)c(C(=O)O)c1)c1ccc(Cl)cc1	4.34	26	17	4.52	5.75
6.12	6.03		CC(=O)c1sc(Nc2ccc(C)c(Cl)c2)nc1C	5.27			5.02	5.33
	4.89	< 20%	O=C(/C=C/c1ccc(F)cc1)Nc1ccccn1					
	6.11	< 20%	Oc1ccc(/C=N/c2cccc3ccccc23)c(O)c1	4.58			4.63	4.95
	5.40	< 20%	Oc1ccc(/N=C/c2ccc3ccccc3c2)cc1	4.34			5.02	5.00
	5.17	< 20%	COc1cccc(C(=O)Nc2nc3ccccc3s2)c1	< 4.00			< 4.00	4.79
	4.81	< 20%	O=C(O)c1ccc(/C=N/c2cccc3ccccc23)cc1					
			C/C(O)=C(\C#N)C(=O)Nc1ccc(C(F)(F)F)cc1 [TERIFLUNOMIDE]	4.57			4.32	5.39
	5.48	< 20%	Brc1ccc(-c2csc(N/N=C/c3ccccc3)n2)cc1	5.97			< 4.00	< 4.00
	5.90	< 20%	COC(=O)c1ccc(Nc2nc(-c3ccc(Cl)cc3)c(C)s2)cc1	4.80			4.88	4.89
	5.56	< 20%	CC1=NN(c2ccccc2)C(=O)/C1=C/c1ccc(-c2cccc(C(=O)O)c2)o1	< 4.00			4.13	< 4.00
	4.74	< 20%	c1ccc2c(c1)Nc1nc3ccccc3nc1O2					
	6.26	< 20%	CCc1cccc(NC(=O)/C=C/c2ccc(Cl)c(Cl)c2)c1	4.52			5.08	4.95
	6.96	< 20%	O=Cc1ccccc1/C=N/Nc1nc(-c2ccccc2)cs1	< 4.00			4.91	4.85
	4.75	< 20%	Cc1ccc(C)c(/N=C/c2cccc(O)c2O)c1					
5.71	6.47		O=C(Nc1nc2ccccc2s1)c1cccc(C(Cl)(Cl)Cl)c1	4.36			4.60	5.06
5.33	5.74		O=C(Nc1nc2ccccc2s1)c1ccc(Cl)cc1Cl	< 4.00			4.23	4.70
